According to publication PMC10958515 (ACS Chemical Neuroscience, 2024):
Like-named read-outs stand apart in the source and are kept apart here.

Legend:
hNaV1.5 = hNaV1.5 (Homo sapiens, UniProt Q14524); test: Qube automated patch-clamp, NaV subtype inhibition; format: cell-based
hNaV1.1 = hNaV1.1 (Homo sapiens, UniProt P35498); test: Qube automated patch-clamp, NaV subtype inhibition; format: cell-based
hNaV1.2 = hNaV1.2 (Homo sapiens, UniProt Q99250); test: Qube automated patch-clamp, NaV subtype inhibition; format: cell-based
NaV1.6 [1] = target: T1, NaV1.6 (Homo sapiens, UniProt Q9UQD0); test: Steady-state and use-dependent inhibition; format: cell-based; conditions: V0.5 holding potential
NaV = conditions: cited from earlier work
seizures = conditions: cited from earlier work
NaV1.6 [2] = target: T1, NaV1.6; test: Recovery from inactivation in presence of compound; format: cell-based
In short: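 Human NaV1.6 cells on an automated planar patch-clamp platform at 27 °C. From −120 mV, a 10 s prepulse to 0 mV is followed by a 0 mV test pulse at varying intervals. Mean normalized recovery in compound is fitted biexponentially, and the slow time constant is plotted against concentration. The fraction recovered at 1.7 s quantifies the concentration dependence.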

[3] = IC50 for steady-state inhibition (P1), first pulse

T1 sequence (Q9UQD0 whole entry): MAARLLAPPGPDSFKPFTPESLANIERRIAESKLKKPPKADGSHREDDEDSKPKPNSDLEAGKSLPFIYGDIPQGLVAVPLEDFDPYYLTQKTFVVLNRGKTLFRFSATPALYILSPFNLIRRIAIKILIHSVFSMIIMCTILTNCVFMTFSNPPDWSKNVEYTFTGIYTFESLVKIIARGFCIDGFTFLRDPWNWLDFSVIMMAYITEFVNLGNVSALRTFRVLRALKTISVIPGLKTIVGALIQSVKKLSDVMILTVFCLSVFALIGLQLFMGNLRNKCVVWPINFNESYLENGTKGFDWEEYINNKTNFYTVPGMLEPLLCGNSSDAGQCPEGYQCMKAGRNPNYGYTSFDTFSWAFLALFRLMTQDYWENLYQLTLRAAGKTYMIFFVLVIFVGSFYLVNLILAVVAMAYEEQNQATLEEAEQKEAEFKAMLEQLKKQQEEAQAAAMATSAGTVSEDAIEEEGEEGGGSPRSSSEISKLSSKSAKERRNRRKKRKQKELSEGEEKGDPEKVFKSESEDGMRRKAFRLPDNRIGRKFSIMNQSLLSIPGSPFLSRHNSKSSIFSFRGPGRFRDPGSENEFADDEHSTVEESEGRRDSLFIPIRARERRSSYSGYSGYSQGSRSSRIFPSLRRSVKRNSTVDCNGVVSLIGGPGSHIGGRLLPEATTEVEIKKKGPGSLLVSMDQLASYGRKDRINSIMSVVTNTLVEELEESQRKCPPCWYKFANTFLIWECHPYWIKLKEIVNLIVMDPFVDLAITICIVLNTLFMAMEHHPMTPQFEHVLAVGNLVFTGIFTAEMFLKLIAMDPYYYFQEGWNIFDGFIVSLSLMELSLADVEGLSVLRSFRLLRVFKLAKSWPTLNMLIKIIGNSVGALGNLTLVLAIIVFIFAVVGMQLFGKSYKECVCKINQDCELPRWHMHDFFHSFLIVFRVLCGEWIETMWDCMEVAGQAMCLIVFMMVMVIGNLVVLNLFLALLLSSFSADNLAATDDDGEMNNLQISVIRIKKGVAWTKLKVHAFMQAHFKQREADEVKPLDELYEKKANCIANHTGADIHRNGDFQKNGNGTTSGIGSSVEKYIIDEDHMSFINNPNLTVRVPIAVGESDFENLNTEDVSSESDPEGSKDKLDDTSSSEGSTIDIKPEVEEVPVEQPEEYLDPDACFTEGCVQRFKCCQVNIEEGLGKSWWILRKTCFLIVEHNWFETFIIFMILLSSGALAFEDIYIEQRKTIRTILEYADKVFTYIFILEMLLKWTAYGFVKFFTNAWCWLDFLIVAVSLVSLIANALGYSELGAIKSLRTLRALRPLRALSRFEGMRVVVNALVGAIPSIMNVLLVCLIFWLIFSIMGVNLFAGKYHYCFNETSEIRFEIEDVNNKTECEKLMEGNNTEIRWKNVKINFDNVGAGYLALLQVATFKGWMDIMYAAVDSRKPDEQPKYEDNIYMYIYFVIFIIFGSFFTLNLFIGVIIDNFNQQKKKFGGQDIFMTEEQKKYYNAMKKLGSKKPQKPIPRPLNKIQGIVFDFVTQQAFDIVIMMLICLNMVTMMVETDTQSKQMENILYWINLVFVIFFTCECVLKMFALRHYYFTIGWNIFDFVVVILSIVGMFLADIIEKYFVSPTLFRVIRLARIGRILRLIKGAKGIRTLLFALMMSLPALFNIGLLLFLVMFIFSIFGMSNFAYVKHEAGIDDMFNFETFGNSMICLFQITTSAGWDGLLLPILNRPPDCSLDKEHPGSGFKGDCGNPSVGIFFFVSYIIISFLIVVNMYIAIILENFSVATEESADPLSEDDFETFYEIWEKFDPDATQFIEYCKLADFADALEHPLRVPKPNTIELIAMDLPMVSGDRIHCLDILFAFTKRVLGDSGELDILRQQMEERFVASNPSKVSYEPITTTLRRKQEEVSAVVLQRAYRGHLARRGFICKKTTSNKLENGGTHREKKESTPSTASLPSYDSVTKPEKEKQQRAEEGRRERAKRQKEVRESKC
T1 sequence (Q92913 1-192 isoform Q92913-2 partner): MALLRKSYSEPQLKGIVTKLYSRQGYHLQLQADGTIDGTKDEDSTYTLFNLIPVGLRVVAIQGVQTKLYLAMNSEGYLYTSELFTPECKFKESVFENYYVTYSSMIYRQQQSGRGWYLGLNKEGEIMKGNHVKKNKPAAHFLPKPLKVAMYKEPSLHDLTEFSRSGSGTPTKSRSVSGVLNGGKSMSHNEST
hNaV1.5, sequence (Q14524 whole entry): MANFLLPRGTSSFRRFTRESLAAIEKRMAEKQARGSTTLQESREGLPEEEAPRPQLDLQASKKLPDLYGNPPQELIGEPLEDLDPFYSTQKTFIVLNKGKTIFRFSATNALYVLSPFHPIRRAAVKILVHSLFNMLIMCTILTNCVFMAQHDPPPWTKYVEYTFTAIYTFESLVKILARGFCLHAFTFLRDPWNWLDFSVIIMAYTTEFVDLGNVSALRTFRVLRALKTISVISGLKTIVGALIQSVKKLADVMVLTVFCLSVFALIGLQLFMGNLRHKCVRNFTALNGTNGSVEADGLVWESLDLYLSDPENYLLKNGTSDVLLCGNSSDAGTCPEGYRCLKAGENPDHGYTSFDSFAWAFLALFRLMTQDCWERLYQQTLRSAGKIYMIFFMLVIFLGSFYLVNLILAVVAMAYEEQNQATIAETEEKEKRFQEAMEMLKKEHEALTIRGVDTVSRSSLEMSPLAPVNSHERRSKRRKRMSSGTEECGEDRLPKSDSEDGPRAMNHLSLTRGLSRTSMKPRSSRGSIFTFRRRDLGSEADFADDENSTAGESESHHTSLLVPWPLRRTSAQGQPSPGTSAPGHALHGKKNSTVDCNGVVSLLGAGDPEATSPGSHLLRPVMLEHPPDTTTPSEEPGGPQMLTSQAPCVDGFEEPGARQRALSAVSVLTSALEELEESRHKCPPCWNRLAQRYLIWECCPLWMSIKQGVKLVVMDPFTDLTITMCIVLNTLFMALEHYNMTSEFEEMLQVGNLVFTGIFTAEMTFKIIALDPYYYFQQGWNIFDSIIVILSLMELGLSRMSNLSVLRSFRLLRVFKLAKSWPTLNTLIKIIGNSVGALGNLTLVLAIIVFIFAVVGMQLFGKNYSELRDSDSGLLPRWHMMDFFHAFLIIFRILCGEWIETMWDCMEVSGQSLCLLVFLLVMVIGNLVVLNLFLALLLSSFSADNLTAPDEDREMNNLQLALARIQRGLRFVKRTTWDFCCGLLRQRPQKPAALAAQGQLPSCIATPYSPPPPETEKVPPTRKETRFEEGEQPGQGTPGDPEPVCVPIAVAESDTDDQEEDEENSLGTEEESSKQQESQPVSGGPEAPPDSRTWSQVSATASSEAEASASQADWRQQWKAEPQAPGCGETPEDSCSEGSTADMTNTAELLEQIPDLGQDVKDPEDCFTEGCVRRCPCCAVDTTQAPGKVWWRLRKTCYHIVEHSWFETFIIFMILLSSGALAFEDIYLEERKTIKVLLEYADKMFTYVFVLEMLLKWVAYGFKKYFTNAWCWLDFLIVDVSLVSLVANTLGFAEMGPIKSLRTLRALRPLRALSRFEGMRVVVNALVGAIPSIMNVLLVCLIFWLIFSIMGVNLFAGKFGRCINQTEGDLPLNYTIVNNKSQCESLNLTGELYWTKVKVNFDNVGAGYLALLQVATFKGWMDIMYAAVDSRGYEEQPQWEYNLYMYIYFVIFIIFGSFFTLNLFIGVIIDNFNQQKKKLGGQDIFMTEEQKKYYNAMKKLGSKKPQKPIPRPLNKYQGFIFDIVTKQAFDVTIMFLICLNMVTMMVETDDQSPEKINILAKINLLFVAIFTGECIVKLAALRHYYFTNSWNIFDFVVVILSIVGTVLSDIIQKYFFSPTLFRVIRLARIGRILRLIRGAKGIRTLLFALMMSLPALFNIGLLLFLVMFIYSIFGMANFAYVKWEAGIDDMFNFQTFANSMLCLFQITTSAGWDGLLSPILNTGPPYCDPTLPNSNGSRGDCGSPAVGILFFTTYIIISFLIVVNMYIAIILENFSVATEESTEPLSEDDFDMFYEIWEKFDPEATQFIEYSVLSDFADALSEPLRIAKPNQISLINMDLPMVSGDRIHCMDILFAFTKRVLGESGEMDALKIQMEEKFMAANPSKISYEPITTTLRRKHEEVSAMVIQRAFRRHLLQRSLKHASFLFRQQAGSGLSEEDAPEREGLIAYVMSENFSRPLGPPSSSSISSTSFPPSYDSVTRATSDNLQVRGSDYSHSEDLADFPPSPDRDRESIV

Compound: NC(=O)N1c2ccccc2C=Cc2ccccc21 [carbamazepine]
- IC50 (hNaV1.5): 41.1 µM
- IC50 (hNaV1.1): 39.3 µM
- IC50 (hNaV1.2): 67.4 µM
- IC50 (NaV1.6 [1]; IC50 for UDB (P500), 500th pulse): 16.2 µM
- IC50 (NaV1.6 [1]; [3]): 17 µM

Compound: Nc1nnc(-c2cccc(Cl)c2Cl)c(N)n1 [lamotrigine]
- potency range (NaV): 10 to 100 µM

Compound: COC[C@@H](NC(C)=O)C(=O)NCc1ccccc1 [lacosamide]
- potency range (NaV): 10 to 100 µM

Compound: Cc1cc(S(=O)(=O)Nc2cscn2)c(F)cc1N(C)[C@H]1CCN(Cc2ccccc2)C1 [NBI-921352]
- efficacy in seizure models in vivo (seizures): efficacious and have improved tolerability in rodent seizure models

Compound: O=C1NC(=O)C(c2ccccc2)(c2ccccc2)N1 [phenytoin]
- IC50 (hNaV1.5): 23.8 µM
- time to fully equilibrate with the inactivated states (NaV1.6 [2]): ≤ 10 s
- IC50 (NaV1.6 [1]; [3]): 12.1 µM
- IC50 (NaV1.6 [1]; read-out: IC50 for UDB (P500), 500th pulse): 6.8 µM
